# pIC50: −log10 of the molar value.
# Legend:
# [1] = Oral bioavailability in Sprague-Dawley rat; type: ADME, organism-based; conditions: in vivo
# [2] = Plasma concentration in po dosed Sprague-Dawley rat after 12 hrs; type: ADME, organism-based
# [3] = AUC in po dosed Sprague-Dawley rat; type: ADME, organism-based; conditions: plasma
# [4] = AUC in iv dosed Sprague-Dawley rat; type: ADME, organism-based; conditions: plasma
# [5] = Inhibition of VLA-4 (unknown origin) binding to VCAM-1 in human Jurkat TM cells after 30 mins by fibronectin mediated cell adhesion assay; type: cell-based
# How it was run: (§1)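 Calcein-labelled Jurkat TM cells (10^5/well) in Hepes 20 mM, NaCl 140 mM, CaCl2 1 mM, MgCl2 1 mM, 0.3% BSA with activating anti-α4 TS2/16. Cells were preincubated 30 min on wet ice with anti-α5 (5 µg/ml) and a compound dose–response, then bound 35 min at 37 °C, 5% CO2 to human plasma fibronectin-coated wells. Wells were washed 3× and read by fluorescence to give IC50.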
# [6] = Plasma concentration in po dosed Sprague-Dawley rat after 6 hrs; type: ADME, organism-based
# Mus musculus [7] = assay: Inhibition of Eos influx in Black/6 mouse acute pulmonary cellular influx model at 3 mg/kg, po bid administered 1hr prior and 12 hrs post ova/alum challenge on day 28 and 29 relative to vehicle-treated control; type: functional
# How it was run: (§2)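 Female Black/6 mice were sensitized i.p. with ova/alum on day 1, boosted on day 14, and challenged with aerosolized ova on days 28 and 29. Compound was given by oral gavage (5 ml/kg) twice daily on days 28–29, 1 h before and 12 h after challenge. BAL was collected on day 30, 48 h after the first challenge. Eosinophil influx was reported as % inhibition against vehicle or against PS/2 (anti-α4, 10 mg/kg iv, 2 h before first challenge).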
# Mus musculus [8] = assay: Inhibition of Eos influx in Black/6 mouse acute pulmonary cellular influx model at 3 mg/kg, po bid administered 1hr prior and 12 hrs post ova/alum challenge on day 28 and 29 relative to PS/2; type: functional; how it was run: as §2
# Mus musculus [9] = assay: Inhibition of Eos influx in Black/6 mouse acute pulmonary cellular influx model at 10 mg/kg, po bid administered 1hr prior and 12 hrs post ova/alum challenge on day 28 and 29 relative to vehicle-treated control; type: functional; how it was run: as §2
# Mus musculus [10] = assay: Inhibition of Eos influx in Black/6 mouse acute pulmonary cellular influx model at 10 mg/kg, po bid administered 1hr prior and 12 hrs post ova/alum challenge on day 28 and 29 relative to alpha4 antibody PS/2; type: functional; how it was run: as §2
# [11] = Inhibition of VLA-4 in mouse serum binding to VCAM-1 in human Jurkat TM cells after 30 mins by fibronectin mediated cell adhesion assay; type: cell-based; conditions: 0.5 h
# [12] = Inhibition of VLA-4 in rat serum binding to VCAM-1 in human Jurkat TM cells after 30 mins by fibronectin mediated cell adhesion assay; type: cell-based; conditions: 0.5 h
# How it was run: (§3)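 Cells were preincubated 30 min on wet ice with anti-α5 (5 µg/ml) and a compound dose–response, then allowed to bind 35 min at 37 °C, 5% CO2 to human plasma fibronectin-coated wells. Wells were washed 3× and read by fluorescence to give IC50.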
# [13] = Inhibition of VLA-4 in human serum binding to VCAM-1 in human Jurkat TM cells after 30 mins by fibronectin mediated cell adhesion assay; type: cell-based; conditions: 0.5 h; how it was run: as §3
# [14] = Inhibition of VLA-4 binding to VCAM-1 in human Jurkat TM cells after 30 mins by fibronectin mediated cell adhesion assay using BSA; type: cell-based; how it was run: as §1
SMILES,bioavailability [1] [%],concentration at 12 h [2] [ng/mL],AUC [3] [ng·h/mL],AUC [4] [ng·h/mL],pIC50 [5],concentration at 6 h [6] [ng/mL],inhibition in vivo at 3 mg/kg (Mus musculus [7]) [%],inhibition in vivo at 3 mg/kg (Mus musculus [8]) [%],inhibition in vivo at 10 mg/kg (Mus musculus [9]) [%],inhibition in vivo at 10 mg/kg (Mus musculus [10]) [%],pIC50 [11],pIC50 [12],pIC50 [13],pIC50 [14]
CCN(CC)c1ncc(N(CC)S(=O)(=O)c2ccc(F)c(F)c2)c(N[C@@H](Cc2ccc(OC(=O)N(C)C)cc2)C(=O)O)n1,24,8,4200,17000,8.40,,,,,,,,,
CCN(CC)c1ncc(N(C)S(=O)(=O)c2ccc(C)cc2)c(N[C@@H](Cc2ccc(OC(=O)N(C)C)cc2)C(=O)O)n1,15,,6000,41000,8.70,100,,,,,,,,
CCN(CC)c1ncc(N(C)S(=O)(=O)c2ccc(F)cc2)c(N[C@@H](Cc2ccc(OC(=O)N(C)C)cc2)C(=O)O)n1,74,120,20000,27000,8.70,,3,5,45,80,8.22,6.55,7.35,8.70
C#CCN(c1cnc(N(CC)CC)nc1N[C@@H](Cc1ccc(OC(=O)N2CCCC2)cc1)C(=O)O)S(=O)(=O)c1ccc(F)cc1F,33,120,42000,126000,7.89,,,,,,,,,
CCN(CC)c1ncc(N(CC)S(=O)(=O)c2ccc(Cl)cc2)c(N[C@@H](Cc2ccc(OC(=O)N(C)C)cc2)C(=O)O)n1,33,12,5100,17000,8.15,,,,,,,,,
CCN(CC)c1ncc(N(C)S(=O)(=O)c2ccc(Cl)cc2)c(N[C@@H](Cc2ccc(OC(=O)N3CCCC3)cc2)C(=O)O)n1,33,330,51000,153000,7.72,,,,,,,,,
Cc1ccc(S(=O)(=O)N(C)c2cncnc2N[C@@H](Cc2ccc(OC(=O)N(C)C)cc2)C(=O)O)cc1,,,,,8.70,,,,,,,,,
CCN(CC)c1ncc(N(CC)S(=O)(=O)c2ccc(F)cc2F)c(N[C@@H](Cc2ccc(OC(=O)N3CCCC3)cc2)C(=O)O)n1,34,50,28000,83000,8.05,,,,,,,,,
CCN(CC)c1ncc(N(CC)S(=O)(=O)c2ccc(Cl)cc2)c(N[C@@H](Cc2ccc(OC(=O)N3CCCC3)cc2)C(=O)O)n1,31,100,34000,110000,7.77,,,,,,,,,
CCN(CC)c1ncc(N(C)S(=O)(=O)c2ccc(Cl)cc2)c(N[C@@H](Cc2ccc(OC(=O)N(C)C)cc2)C(=O)O)n1,73,130,23000,32000,8.52,,,,,,,,,

# From ChEMBL document CHEMBL2380222, “Arylsulfonamide pyrimidines as VLA-4 antagonists” (Bioorg Med Chem Lett, 2013)
